Measurements from ChEMBL document CHEMBL1250501, “Anti-tubercular agents. Part 5: synthesis and biological evaluation of benzothiadiazine 1,1-dioxide based congeners” (Eur J Med Chem, 2010).
In brackets after ≈: the same amount, converted by molar mass. Activity calls are given as the source filed them. The rule behind the calls is not given here.

What was measured:
Klebsiella pneumoniae [1] = assay: Antibacterial activity against Klebsiella pneumoniae at 50 ug/ml after 18 hrs by cup plate method; type: functional; conditions: read-out: DIZ
In short: (§1)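 Agar well diffusion on Mueller-Hinton agar. Inoculum was adjusted to a 0.5 McFarland standard (about […] × 10⁸ CFU/mL) and swabbed over the plate three times, rotating about 60° each time, then the rim was swabbed. Compounds in DMSO went into duplicate 6 mm wells. Plates were incubated at 37 °C for 18 h and inhibition zone diameter read to the nearest mm. DMSO negative control; streptomycin and ciprofloxacin positive controls.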

Pseudomonas aeruginosa [2] = assay: Antibacterial activity against Pseudomonas aeruginosa at 10 ug/ml after 18 hrs by cup plate method; type: functional; in short: as §1
Bacillus subtilis [3] = assay: Antibacterial activity against Bacillus subtilis at 100 ug/ml after 18 hrs by cup plate method; type: functional; conditions: read-out: DIZ; in short: as §1
Escherichia coli [4] = assay: Antibacterial activity against Escherichia coli at 50 ug/ml after 18 hrs by cup plate method; type: functional; conditions: read-out: DIZ; in short: as §1
Candida albicans [5] = assay: Antifungal activity against Candida albicans MTCC 227 at 50 ug/ml after 48 hrs by cup plate method; type: functional
In short: (§2)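 Agar well (cup plate) diffusion on potato dextrose agar 39 g/L. Compounds dissolved in DMSO and loaded into 6 mm wells. Incubated at 28 ± 2 °C for 48 h. Inhibition zone diameter measured to the nearest millimetre, three replicates per treatment. DMSO solvent as negative control, amphotericin B as positive control.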

Staphylococcus aureus [6] = assay: Antibacterial activity against Staphylococcus aureus at 10 ug/ml after 18 hrs by cup plate method; type: functional; in short: as §1
Candida albicans [7] = assay: Antifungal activity against Candida albicans MTCC 227 at 25 ug/ml after 48 hrs by cup plate method; type: functional; in short: as §2
[8] = system: Staphylococcus epidermidis; assay: Antibacterial activity against Staphylococcus epidermidis at 100 ug/ml after 18 hrs by cup plate method; type: functional; conditions: read-out: DIZ; in short: as §1
Pseudomonas aeruginosa [9] = assay: Antibacterial activity against Pseudomonas aeruginosa at 25 ug/ml after 18 hrs by cup plate method; type: functional; conditions: read-out: DIZ; in short: as §1
Escherichia coli [10] = assay: Antibacterial activity against Escherichia coli at 75 ug/ml after 18 hrs by cup plate method; type: functional; conditions: read-out: DIZ; in short: as §1
Staphylococcus aureus [11] = assay: Antibacterial activity against Staphylococcus aureus at 25 ug/ml after 18 hrs by cup plate method; type: functional; conditions: read-out: DIZ; in short: as §1
Aspergillus sp. [12] = assay: Antifungal activity against Aspergillus sp. at 75 ug/ml after 48 hrs by cup plate method; type: functional
In short: (§3)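 Agar well (cup plate) diffusion on potato dextrose agar 39 g/L, with compounds dissolved in DMSO. Plates were incubated at 28 ± 2 °C for 48 h and inhibition zones measured to the nearest mm. Three replicates per treatment. Amphotericin B positive control; solvent control included.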

Candida albicans [13] = assay: Antifungal activity against Candida albicans MTCC 227 at 75 ug/ml after 48 hrs by cup plate method; type: functional; conditions: MTCC 227, 48 h, read-out: IZ; in short: as §2
Aspergillus niger [14] = assay: Antifungal activity against Aspergillus niger at 50 ug/ml after 48 hrs by cup plate method; type: functional, organism-based; in short: as §3
Staphylococcus aureus [15] = assay: Antibacterial activity against Staphylococcus aureus at 75 ug/ml after 18 hrs by cup plate method; type: functional; conditions: read-out: DIZ; in short: as §1
Escherichia coli [16] = assay: Antibacterial activity against Escherichia coli at 100 ug/ml after 18 hrs by cup plate method; type: functional; conditions: read-out: DIZ; in short: as §1
[17] = system: Staphylococcus epidermidis; assay: Antibacterial activity against Staphylococcus epidermidis at 75 ug/ml after 18 hrs by cup plate method; type: functional; conditions: read-out: DIZ; in short: as §1
Klebsiella pneumoniae [18] = assay: Antibacterial activity against Klebsiella pneumoniae at 10 ug/ml after 18 hrs by cup plate method; type: functional; in short: as §1
[19] = system: Mycobacterium tuberculosis; assay: Antimycobacterial activity against Mycobacterium tuberculosis H37Rv after 3 to 4 weeks by broth microdilution assay; type: functional
In short: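 MIC by broth microdilution on compounds active in a single-concentration primary screen. Plates incubated 3–4 weeks at 37 °C in a CO₂ incubator. Wells read visually for absence of growth turbidity.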

[20] = system: Staphylococcus epidermidis; assay: Antibacterial activity against Staphylococcus epidermidis at 25 ug/ml after 18 hrs by cup plate method; type: functional; conditions: read-out: DIZ; in short: as §1
Klebsiella pneumoniae [21] = assay: Antibacterial activity against Klebsiella pneumoniae at 25 ug/ml after 18 hrs by cup plate method; type: functional; conditions: read-out: DIZ; in short: as §1
Klebsiella pneumoniae [22] = assay: Antibacterial activity against Klebsiella pneumoniae at 75 ug/ml after 18 hrs by cup plate method; type: functional; conditions: read-out: DIZ; in short: as §1
Bacillus subtilis [23] = assay: Antibacterial activity against Bacillus subtilis at 10 ug/ml after 18 hrs by cup plate method; type: functional; conditions: read-out: DIZ; in short: as §1
Pseudomonas aeruginosa [24] = assay: Antibacterial activity against Pseudomonas aeruginosa at 75 ug/ml after 18 hrs by cup plate method; type: functional; conditions: read-out: DIZ; in short: as §1
Aspergillus sp. [25] = assay: Antifungal activity against Aspergillus sp. at 25 ug/ml after 48 hrs by cup plate method; type: functional; in short: as §3
Pseudomonas aeruginosa [26] = assay: Antibacterial activity against Pseudomonas aeruginosa at 100 ug/ml after 18 hrs by cup plate method; type: functional; conditions: read-out: DIZ; in short: as §1
[27] = system: Staphylococcus epidermidis; assay: Antibacterial activity against Staphylococcus epidermidis at 10 ug/ml after 18 hrs by cup plate method; type: functional; conditions: read-out: DIZ; in short: as §1
Aspergillus niger [28] = assay: Antifungal activity against Aspergillus niger at 25 ug/ml after 48 hrs by cup plate method; type: functional, organism-based; in short: as §3
Candida albicans [29] = assay: Antifungal activity against Candida albicans MTCC 227 at 100 ug/ml after 48 hrs by cup plate method; type: functional; conditions: MTCC 227, 48 h, read-out: IZ; in short: as §3
Bacillus subtilis [30] = assay: Antibacterial activity against Bacillus subtilis at 50 ug/ml after 18 hrs by cup plate method; type: functional; in short: as §1
Klebsiella pneumoniae [31] = assay: Antibacterial activity against Klebsiella pneumoniae at 100 ug/ml after 18 hrs by cup plate method; type: functional; conditions: read-out: DIZ; in short: as §1
Staphylococcus aureus [32] = assay: Antibacterial activity against Staphylococcus aureus at 100 ug/ml after 18 hrs by cup plate method; type: functional; conditions: read-out: DIZ; in short: as §1
[33] = system: Staphylococcus epidermidis; assay: Antibacterial activity against Staphylococcus epidermidis at 50 ug/ml after 18 hrs by cup plate method; type: functional; conditions: read-out: DIZ; in short: as §1
Aspergillus sp. [34] = assay: Antifungal activity against Aspergillus sp. at 50 ug/ml after 48 hrs by cup plate method; type: functional; in short: as §3
Aspergillus niger [35] = assay: Antifungal activity against Aspergillus niger at 100 ug/ml after 48 hrs by cup plate method; type: functional; in short: as §3
Staphylococcus aureus [36] = assay: Antibacterial activity against Staphylococcus aureus at 50 ug/ml after 18 hrs by cup plate method; type: functional; conditions: read-out: DIZ; in short: as §1
Aspergillus niger [37] = assay: Antifungal activity against Aspergillus niger at 75 ug/ml after 48 hrs by cup plate method; type: functional; in short: as §3
Pseudomonas aeruginosa [38] = assay: Antibacterial activity against Pseudomonas aeruginosa at 50 ug/ml after 18 hrs by cup plate method; type: functional; conditions: read-out: DIZ; in short: as §1
Aspergillus sp. [39] = assay: Antifungal activity against Aspergillus sp. at 100 ug/ml after 48 hrs by cup plate method; type: functional; in short: as §3
Klebsiella pneumoniae [40] = assay: Antibacterial activity against Klebsiella pneumoniae at 100 units after 18 hrs by cup plate method; type: functional, organism-based
Escherichia coli [41] = assay: Antibacterial activity against Escherichia coli at 100 units after 18 hrs by cup plate method; type: functional, organism-based
Aspergillus niger [42] = assay: Antifungal activity against Aspergillus niger at 100 units after 48 hrs by cup plate method; type: functional
[43] = system: Staphylococcus epidermidis; assay: Antibacterial activity against Staphylococcus epidermidis at 100 units after 18 hrs by cup plate method; type: functional, organism-based
Candida albicans [44] = assay: Antifungal activity against Candida albicans MTCC 227 at 100 units after 48 hrs by cup plate method; type: functional
Pseudomonas aeruginosa [45] = assay: Antibacterial activity against Pseudomonas aeruginosa at 100 units after 18 hrs by cup plate method; type: functional, organism-based
Staphylococcus aureus [46] = assay: Antibacterial activity against Staphylococcus aureus at 100 units after 18 hrs by cup plate method; type: functional, organism-based
Bacillus subtilis [47] = assay: Antibacterial activity against Bacillus subtilis at 100 units after 18 hrs by cup plate method; type: functional, organism-based
Aspergillus sp. [48] = assay: Antifungal activity against Aspergillus sp. at 100 units after 48 hrs by cup plate method; type: functional

CN1C(N2CCN(Cc3ccc([N+](=O)[O-])o3)CC2)=NS(=O)(=O)c2ccccc21
zone of inhibition at 50 µg/mL (Klebsiella pneumoniae [1]): 10 mm
diameter of the inhibition zone (DIZ) (Pseudomonas aeruginosa [2]): inactive
zone of inhibition at 100 µg/mL (Bacillus subtilis [3]): 23 mm
zone of inhibition at 50 µg/mL (Escherichia coli [4]): 15 mm
zone of inhibition at 50 µg/mL (Candida albicans [5]; MTCC 227, 48 h, read-out: IZ): 11 mm
diameter of the inhibition zone (DIZ) (Staphylococcus aureus [6]): inactive
inhibition zone (IZ) (Candida albicans [7]): inactive
zone of inhibition at 100 µg/mL [8]: 24 mm
zone of inhibition at 25 µg/mL (Pseudomonas aeruginosa [9]): 12 mm
zone of inhibition at 75 µg/mL (Escherichia coli [10]): 29 mm
zone of inhibition at 25 µg/mL (Staphylococcus aureus [11]): 10 mm
inhibition zone (IZ) (Aspergillus sp. [12]): inactive
zone of inhibition at 75 µg/mL (Candida albicans [13]): 14 mm
inhibition zone (IZ) (Aspergillus niger [14]): inactive
zone of inhibition at 75 µg/mL (Staphylococcus aureus [15]): 17 mm
zone of inhibition at 100 µg/mL (Escherichia coli [16]): 26 mm
zone of inhibition at 75 µg/mL [17]: 18 mm
diameter of the inhibition zone (DIZ) (Klebsiella pneumoniae [18]): inactive
MIC [19]: 8 µg/mL (≈ 19.7 µM)
zone of inhibition at 25 µg/mL [20]: 13 mm
zone of inhibition at 25 µg/mL (Klebsiella pneumoniae [21]): 12 mm
zone of inhibition at 75 µg/mL (Klebsiella pneumoniae [22]): 17 mm
zone of inhibition at 10 µg/mL (Bacillus subtilis [23]): 9 mm
zone of inhibition at 75 µg/mL (Pseudomonas aeruginosa [24]): 17 mm
inhibition zone (IZ) (Aspergillus sp. [25]): inactive
zone of inhibition at 100 µg/mL (Pseudomonas aeruginosa [26]): 17 mm
zone of inhibition at 10 µg/mL [27]: 10 mm
inhibition zone (IZ) (Aspergillus niger [28]): inactive
zone of inhibition at 100 µg/mL (Candida albicans [29]): 18 mm
diameter of the inhibition zone (DIZ) (Bacillus subtilis [30]): inactive
zone of inhibition at 100 µg/mL (Klebsiella pneumoniae [31]): 19 mm
zone of inhibition at 100 µg/mL (Staphylococcus aureus [32]): 17 mm
zone of inhibition at 50 µg/mL [33]: 15 mm
inhibition zone (IZ) (Aspergillus sp. [34]): inactive
inhibition zone (IZ) (Aspergillus niger [35]): inactive
zone of inhibition at 50 µg/mL (Staphylococcus aureus [36]): 14 mm
inhibition zone (IZ) (Aspergillus niger [37]): inactive
zone of inhibition at 50 µg/mL (Pseudomonas aeruginosa [38]): 10 mm
inhibition zone (IZ) (Aspergillus sp. [39]): inactive

O=C(O)c1cn(C2CC2)c2cc(N3CCNCC3)c(F)cc2c1=O [CIPROFLOXACIN]
zone of inhibition at 50 µg/mL (Klebsiella pneumoniae [1]): 20 mm
zone of inhibition at 50 µg/mL (Escherichia coli [4]): 38 mm
inhibition zone (IZ) (Candida albicans [5]): inactive
zone of inhibition at 25 µg/mL (Pseudomonas aeruginosa [9]): 40 mm
zone of inhibition at 25 µg/mL (Klebsiella pneumoniae [21]): 21 mm
zone of inhibition at 50 µg/mL (Bacillus subtilis [30]; read-out: DIZ): 32 mm
zone of inhibition at 50 µg/mL [33]: 34 mm
zone of inhibition at 50 µg/mL (Staphylococcus aureus [36]): 26 mm
zone of inhibition at 50 µg/mL (Pseudomonas aeruginosa [38]): 30 mm

C[C@@H]1[C@H](O)[C@@H](C)/C=C/C=C/C=C/C=C/C=C/C=C/C=C/[C@H](O[C@@H]2O[C@H](C)[C@@H](O)[C@H](N)[C@@H]2O)C[C@@H]2O[C@](O)(C[C@@H](O)C[C@@H](O)[C@H](O)CC[C@@H](O)C[C@@H](O)CC(=O)O[C@H]1C)C[C@H](O)[C@H]2C(=O)O [AMPHOTERICIN B]
diameter of the inhibition zone (DIZ) (Klebsiella pneumoniae [40]): inactive
diameter of the inhibition zone (DIZ) (Escherichia coli [41]): inactive
inhibition zone (IZ) (Aspergillus niger [42]): 23 mm
diameter of the inhibition zone (DIZ) [43]: inactive
inhibition zone (IZ) (Candida albicans [44]): 14 mm
diameter of the inhibition zone (DIZ) (Pseudomonas aeruginosa [45]): inactive
diameter of the inhibition zone (DIZ) (Staphylococcus aureus [46]): inactive
diameter of the inhibition zone (DIZ) (Bacillus subtilis [47]): inactive
inhibition zone (IZ) (Aspergillus sp. [48]): 14 mm
